Consider 22 compounds from ChEMBL document CHEMBL4028892, “Discovery of a 1-Methyl-3,4-dihydronaphthalene-Based Sphingosine-1-Phosphate (S1P) Receptor Agonist Ceralifimod (ONO-4641). A S1P1 and S1P5 Selective Agonist for the Treatment of Autoimmune Diseases” (J Med Chem, 2017).

The structures appear in SMILES notation.

Data set [1] has as its target T1, Sphingosine 1-phosphate receptor 1 (Homo sapiens, UniProt P21453). Kind of data set: Agonist activity at human S1P1 receptor expressed in CHO-K1 cells assessed as increase in S1P-stimulated calcium influx preincubated for 5 mins followed by S1P stimulation measured every 3 secs by fluorescence method. Format: functional, cell-based. The essentials:
(§1)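 Fura2 Ca2+ assay in CHO-K1 cells stably expressing human S1P1 or S1P3. Cells were loaded with 5 μM Fura2-AM in Ham's F12 (10% FBS, 20 mM HEPES pH 7.4, 2.5 mM probenecid) for 60 min at 37 °C, then washed. After a 30 s baseline, compound was added (0.1 nM–30 μM final, DMSO), then 100 nM S1P 5 min later. Ratio read every 3 s (ex 340/380, em 500 nm). Increase ratio (%) = B/A×100 against the DMSO-well S1P peak; EC50 taken from the concentration series; mean of ≥2 data points.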

In data set [2] the target is Sphingosine 1-phosphate receptor 3 (Homo sapiens, UniProt Q99500). Kind of data set: Agonist activity at human S1P3 receptor expressed in CHO-K1 cells assessed as increase in S1P-stimulated calcium influx preincubated for 5 mins followed by S1P stimulation measured every 3 secs by fluorescence method. The class given is cell-based.
The species entered for data set [3] is Homo sapiens. Nature of the data set: Selectivity ratio of EC50 for human S1P3 receptor to EC50 for human S1P1 receptor. The method, boiled down:
as §1

The test system of data set [4] is Mus musculus. Kind of data set: Decrease in peripheral lymphocyte levels in po dosed BALB/c mouse at 4 hrs by automated hematology analyzer. Format: functional. The method, boiled down:
(§2)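 Compound given orally to 6-week-old male BALB/c mice. At 4 or 24 h, blood was taken from the abdominal aorta under ether anaesthesia and lymphocytes counted on an automated haematology analyser. Counts expressed as % of the vehicle-group mean; ED50 is the dose lowering counts to 50%. One experiment, five mice.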

Data set [5] deals with T1, Sphingosine 1-phosphate receptor 1. Nature of the data set: Agonist activity at human S1P1 receptor expressed in CHO-K1 cells assessed as inhibition of forskolin-stimulated cAMP accumulation after 30 mins by ELISA. Format: functional, cell-based. Background: cAMP levels reflect the balance of adenylyl cyclase and phosphodiesterase activity.
For data set [6], the target named is Sphingosine 1-phosphate receptor 5 (Homo sapiens, UniProt Q9H228). Kind of data set: Agonist activity at human S1P5 receptor expressed in CHO-K1 cells assessed as inhibition of forskolin-stimulated cAMP accumulation after 30 mins by ELISA. The class given is functional, cell-based.
For data set [7], the system named is Mus musculus. Nature of the data set: Decrease in peripheral lymphocyte levels in po dosed BALB/c mouse at 24 hrs by automated hematology analyzer. The class given is functional. The method, boiled down: as §2
For data set [8], the target named is S1P3 receptor (sphingosine 1-phosphate receptor 3) (Homo sapiens, UniProt Q99500). Kind of data set: Agonist activity at human S1P3 receptor expressed in CHO-K1 cells assessed as increase in S1P-stimulated calcium influx at 30 uM preincubated for 5 mins followed by S1P stimulation measured every 3 secs by fluorescence method relative to control. Particulars: CHO-K1 cells expressing human S1P3 receptor, read-out: max activation. Format: cell-based. The essentials: as §1

A short description of data set [9]: Protein binding in cynomolgus monkey serum at 50 to 5000 ng/ml after 10 mins by ultracentrifugation method. The class given is ADME, cell-free, Macaca fascicularis. The note with it: read-out: PB. The method, boiled down:
(§3)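 Serum protein binding measured at compound concentrations of 50, 500 and 5,000 ng/mL. Mean of four binding experiments.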

Data set [10] in a line: Protein binding in Lewis rat serum at 50 to 5000 ng/ml after 10 mins by ultracentrifugation method. The class given is ADME, cell-free. The note with it: read-out: PB. The essentials: as §3
The nature of data set [11]: Metabolic stability in mouse liver microsomes assessed as parent compound remaining after 2 hrs by radio-HPLC method. Format: ADME, microsome. The note with it: read-out: Stability. The essentials: (§4)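 Tritium-labelled compound incubated for 2 h in liver microsomes of each species. Read-out was % of unchanged form remaining; mean of two experiments.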
Data set [12] in a line: Metabolic stability in Sprague-Dawley rat liver microsomes assessed as parent compound remaining after 2 hrs by radio-HPLC method. The class given is ADME, microsome. The note with it: read-out: Stability. The essentials:
as §4
In general terms: Liver microsomes are a subcellular fraction often used to study metabolism.

Data set [13] is described as follows: Metabolic stability in cynomolgus monkey liver microsomes assessed as parent compound remaining after 2 hrs by radio-HPLC method. Format: ADME, Macaca fascicularis, microsome. Particulars: read-out: Stability. The essentials:
as §4

A short description of data set [14]: Metabolic stability in human liver microsomes assessed as parent compound remaining after 2 hrs by radio-HPLC method. The class given is ADME, microsome. The note with it: read-out: Stability. The method, boiled down: as §4
Data set [15] is described as follows: Protein binding in mouse serum at 50 to 5000 ng/ml after 10 mins by ultracentrifugation method. Format: ADME, cell-free. Particulars: read-out: PB. The method, boiled down:
as §3

Data set [16] is described as follows: Protein binding in Sprague-Dawley rat serum at 50 to 5000 ng/ml after 10 mins by ultracentrifugation method. Particulars: read-out: PB. The class given is ADME, cell-free. The method, boiled down:
as §3

Data set [17] can be described thus: Protein binding in human serum at 50 to 5000 ng/ml after 10 mins by ultracentrifugation method. The class given is ADME, cell-free. The note with it: read-out: PB. The essentials: as §3

T1 sequence (P21453 whole entry): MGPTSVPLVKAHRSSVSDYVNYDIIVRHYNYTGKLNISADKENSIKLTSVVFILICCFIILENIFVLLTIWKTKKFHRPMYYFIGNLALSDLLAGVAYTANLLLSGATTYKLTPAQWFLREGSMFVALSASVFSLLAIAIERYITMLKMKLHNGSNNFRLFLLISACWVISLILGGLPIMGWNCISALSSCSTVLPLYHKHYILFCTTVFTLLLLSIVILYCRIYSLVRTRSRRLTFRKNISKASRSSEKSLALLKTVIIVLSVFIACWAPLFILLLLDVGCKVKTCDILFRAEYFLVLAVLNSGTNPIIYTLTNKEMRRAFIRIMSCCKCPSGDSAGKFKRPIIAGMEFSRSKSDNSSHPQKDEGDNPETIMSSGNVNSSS
Sphingosine 1-phosphate receptor 3, sequence (Q99500 whole entry): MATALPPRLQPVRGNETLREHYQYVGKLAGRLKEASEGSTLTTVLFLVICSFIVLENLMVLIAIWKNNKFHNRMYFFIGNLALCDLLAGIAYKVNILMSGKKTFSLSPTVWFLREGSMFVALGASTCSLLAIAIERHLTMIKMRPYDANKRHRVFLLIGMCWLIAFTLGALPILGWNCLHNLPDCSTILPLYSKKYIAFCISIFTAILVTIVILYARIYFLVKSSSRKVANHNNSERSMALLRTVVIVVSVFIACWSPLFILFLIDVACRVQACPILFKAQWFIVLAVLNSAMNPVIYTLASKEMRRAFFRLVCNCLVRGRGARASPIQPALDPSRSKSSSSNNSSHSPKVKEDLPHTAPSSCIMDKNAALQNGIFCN
Sphingosine 1-phosphate receptor 5, sequence (Q9H228 whole entry): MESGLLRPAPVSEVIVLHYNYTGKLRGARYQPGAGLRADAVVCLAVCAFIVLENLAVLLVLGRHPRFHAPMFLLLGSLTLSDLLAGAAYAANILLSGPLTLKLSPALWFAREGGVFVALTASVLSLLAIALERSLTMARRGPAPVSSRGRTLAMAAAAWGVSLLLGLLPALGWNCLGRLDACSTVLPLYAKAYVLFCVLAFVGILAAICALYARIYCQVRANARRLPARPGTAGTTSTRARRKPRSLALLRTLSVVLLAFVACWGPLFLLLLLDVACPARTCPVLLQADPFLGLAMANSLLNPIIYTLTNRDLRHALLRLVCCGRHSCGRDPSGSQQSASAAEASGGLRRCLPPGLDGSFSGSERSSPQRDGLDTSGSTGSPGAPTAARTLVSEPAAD
S1P3 receptor (sphingosine 1-phosphate receptor 3), sequence (Q99500 whole entry): as the sequence (Q99500 whole entry) above

The term EC50 denotes the concentration that produces a half-maximal response. As usually defined, the ED50 is the dose at which the effect has come halfway, by size or by number of responders. For the compound `COc1cc(CC(C)(C)O)ccc1COc1ccc2c(c1)CCC(CN1CC(C(=O)O)C1)=C2C`, the 50% effective concentration (EC50) was 6.6 nM in data set [1] and above 30000 nM in [2]. For the same compound, the Ratio EC50 in data set [3] was above 4500. Besides, the 50% effective dose (ED50) in data set [4] is 0.16 mg/kg.
For `CCCc1cc(OC)c(COc2ccc3c(c2)CCC(CN2CC(C(=O)O)C2)=C3C)cn1` the same measures were 57 nM, above 30000 nM, above 530 and above 0.1 mg/kg.
As to `CC1=C(CN2CC(C(=O)O)C2)CCc2cc(OCC3Cc4ccccc4C3)ccc21`, the concentration giving a half-maximal response (EC50) was 7.9 nM in [1] and above 30000 nM in data set [2]. In addition, in data set [3], the Ratio EC50 was above 3800. In [4], this compound displayed a 50% effective dose (ED50) above 1 mg/kg.
Consider `CCCc1ccc(COc2ccc3c(c2C)CCC(CN2CC(C(=O)O)C2)=C3C)c(OC)n1`, for which the half-maximal effective concentration (EC50) was 1.2 nM in data set [1], above 30000 nM in [2], 0.19 nM in data set [5] and 0.92 nM in data set [6]. Moreover, the Ratio EC50 in data set [3] is above 25000. The ED50 in data set [4] is 0.017 mg/kg; in [7], 0.048 mg/kg.
For `CCCCc1ccc(COc2ccc3c(c2)CCC(CN2CC(C(=O)O)C2)=C3C)c(OC)c1`, the EC50 is 3.5 nM in [1] and above 30000 nM in data set [2]. The Ratio EC50 in [3] was above 8600. For the same compound, the ED50 in data set [4] came to 0.09 mg/kg; in [7], 0.18 mg/kg.
With `CC1=C(CN2CC(C(=O)O)C2)CCc2cc(OCc3ccc(CC(C)C)cc3C)ccc21`, the EC50 is 13 nM in [1] and above 30000 nM in data set [2]. For the same compound, the Ratio EC50 in data set [3] was above 2300. In [4], this compound returned a 50% effective dose (ED50) of 0.23 mg/kg.
`CCCc1ccc(COc2ccc3c(c2C)CCC(CN2CC(C(=O)O)C2)=C3C)c(OC)c1`: the 50% effective concentration (EC50) in data set [1] was 1.2 nM; in data set [2], above 30000 nM; in data set [5], 0.072 nM; in data set [6], 0.98 nM. The Ratio EC50 in data set [3] was above 25000. The ED50 in [4] was 0.032 mg/kg; in [7], 0.072 mg/kg.
Regarding `CC1=C(CN2CC(C(=O)O)C2)CCc2cc(OCCCc3ccccc3)ccc21`, the Ratio EC50 in data set [3] came to 1700. Further, the median effective dose (ED50) in data set [4] came to 0.4 mg/kg.
As for `CC1=C(CN2CC(C(=O)O)C2)CCc2cc(OCc3ccc(CC(C)C)cc3Cl)ccc21`, the concentration for a half-maximal effect (EC50) in data set [1] was 4.5 nM; in data set [2], above 30000 nM. Besides, the Ratio EC50 in data set [3] is above 6700. In [4], the 50% effect level (ED50) was put at a dose of 0.19 mg/kg.
Consider `CC1=C(CN2CC(C(=O)O)C2)CCc2cc(OCc3ccc4ccccc4c3)ccc21`, for which the concentration for a half-maximal effect (EC50) in data set [1] was 54 nM; in data set [2], above 10000 nM. Further, the Ratio EC50 in data set [3] is above 190.
`CC1=C(CN2CC(C(=O)O)C2)CCc2cc(OCc3ccc(CC(C)C)cc3)ccc21`: the EC50 is 5 nM in [1] and above 30000 nM in [2]. In addition, the Ratio EC50 in [3] was above 6000. Moreover, the Emax at 3 s, 30 µM in [8] was below 50%. Further, the 50% effective dose (ED50) in data set [4] came to 0.39 mg/kg.
Consider `CC1=C(CN2CC(C(=O)O)C2)CCc2cc(OCCC3CCCc4ccccc43)ccc21` (configuration not stated), for which the concentration giving a half-maximal response (EC50) in [1] was 97 nM; in [2], above 30000 nM. Besides, the Ratio EC50 in [3] was above 310.
For `CCCc1ccc(COc2cc3c(cc2C)C(C)=C(CN2CC(C(=O)O)C2)CC3)c(OC)c1`, the EC50 in data set [1] is 540 nM; in data set [2], above 30000 nM. Moreover, the Ratio EC50 in data set [3] was above 56.
Turning to `CC1=C(CN2CC(C(=O)O)C2)CCc2cc(OCc3ccc(CC(C)C)cc3F)ccc21`, the EC50 is 2.6 nM in data set [1] and above 30000 nM in data set [2]. Also, the Ratio EC50 in [3] was above 12000. Also, in [4], the 50% effective dose (ED50) turned out to be 0.073 mg/kg.
As to `COc1cc(C)ccc1COc1ccc2c(c1)CCC(CN1CC(C(=O)O)C1)=C2C`, the 50% effective concentration (EC50) is 1.4 nM in data set [1] and above 30000 nM in data set [2]. The Ratio EC50 in data set [3] was above 21000. The same compound displayed a median effective dose (ED50) in data set [4] above 0.1 mg/kg.
Regarding `CCc1ccc(COc2ccc3c(c2)CCC(CN2CC(C(=O)O)C2)=C3C)c(OC)c1`, the EC50 in data set [1] was 0.58 nM; in [2] it was above 30000 nM. For the same compound, in data set [3], the Ratio EC50 is above 52000. Moreover, the 50% effective dose (ED50) in data set [4] was 0.026 mg/kg; in data set [7] it was 0.3 mg/kg.
For `COc1cc(CC(C)C)ccc1COc1ccc2c(c1)CCC(CN1CC(C(=O)O)C1)=C2C` the same measures were 1 nM, 9300 nM, 9300, 0.0092 mg/kg and 0.04 mg/kg.
Consider `CCCc1ccc(COc2ccc3c(c2)CCC(CN2CC(C(=O)O)C2)=C3C)c(OC)n1`, for which the 50% effective concentration (EC50) was 0.58 nM in data set [1] and 6800 nM in data set [2]. Besides, the Ratio EC50 in data set [3] is 12000. Moreover, the 50% effect level in data set [4] (ED50) was put at a dose of 0.011 mg/kg.
For `CC1=C(CN2CC(C(=O)O)C2)CCc2cc(OCCC3CCc4ccccc43)ccc21` (configuration not stated) the same measures were 1.7 nM, 5500 nM, above 3200 and above 1 mg/kg.
In the case of `[3H]C(C1=C(C)c2ccc(OCc3ccc(CCC)cc3OC)cc2CC1)N1CC(C(=O)O)C1` (configuration not stated), the fraction unbound at 10 min was 0.027 to 0.029 in data set [9]; 0.023 to 0.028 in [10]; 0.029 to 0.038 in data set [15]; 0.018 to 0.023 in data set [16]; 0.029 to 0.032 in data set [17]. Besides, the remaining at 2 h came to 93.3% in data set [11], 92.6% in data set [12], 94.1% in data set [13] and 95.2% in data set [14].
Regarding `CC1=C(CN2CC(C(=O)O)C2)CCc2cc(OCC3CCc4ccccc4C3)ccc21` (configuration not stated), the 50% effective concentration (EC50) in [1] is 19 nM; in data set [2], above 30000 nM. The Ratio EC50 in data set [3] is above 1600.
Regarding `COc1cc(COc2ccc3c(c2)CCC(CN2CC(C(=O)O)C2)=C3C)ccc1CC(C)C`, the results for the EC50 in [1] and in [2] were 3 nM and 4000 nM, respectively. In addition, in data set [3], the Ratio EC50 was 1300. For the same compound, in data set [4], the ED50 came to 0.034 mg/kg.
